ChEMBL document CHEMBL1147089, “Protein protein interaction inhibition (2P2I) combining high throughput and virtual screening: Application to the HIV-1 Nef protein” (Proc Natl Acad Sci U S A, 2007)
pKd: −log10 of the molar value. Active and inactive are the calls of the source. No cut-off for these calls is given here.

Key:
COS-7 [1] = test: Inhibition of HIV1 Nef-SH3Hck interaction in COS7 cells at 20 uM after 36 hrs by mammalian two-hybrid assay; type: cell-based; details: Human immunodeficiency virus 1
In short: (§1)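 Firefly luciferase reports interaction, Renilla luciferase (from GAL4–SH3Hck construct) normalizes transfection and viability; inhibition from reduced LucFF:LucRN ratio. Dose series 2–32 μM; screening at 20 μM.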

[2] = Binding affinity to HIV1 Nef by isothermal titration calorimetry method; parameters: species or system Human immunodeficiency virus 1
In short: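 Nef57–205 dialyzed in ITC buffer (20 mM Hepes pH 7.0, 100 mM NaCl, 5% DMSO), 15–25 μM in cell; inhibitor 300–400 μM in same buffer (DMSO 5%) injected 10–15 μl every 300 s at 25°C; heat of dilution into buffer alone subtracted; apparent KD from titration.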

[3] = Toxicity against african green monkey COS7 cells assessed as cell viability upto 100 uM; type: cell-based; details: chlorocebus aethiops, cos-7
[4] = test system: Human immunodeficiency virus 1; test: Reduction of HIV1 Nef-mediated MHC class 1 down regulation in human PBMC after 3 hrs
[5] = test system: Human immunodeficiency virus 1; test: Reduction in HIV1 Nef-mediated CD4 down regulation in human PBMC after 3 hrs
[6] = test system: Human immunodeficiency virus 1; test: Reduction of HIV1 Nef-SH3Hck protein interaction at 0.1 uM by GST pull-down method
COS-7 [7] = test: Reduction of HIV1 Nef-SH3Hck protein interaction in COS7 cells assessed as reduction of LucFF:LucRN ratio at 32 uM after 36 hrs by mammalian two-hybrid assay; type: cell-based; parameters: scale not given: the % may be the effect or the level left; details: Human immunodeficiency virus 1; in short: as §1
[8] = molecular target: T1, DNA-binding protein inhibitor ID-1 (Homo sapiens) (UniProt P41134); test: Reduction of Id-MyoD interaction in COS7 cells at 32 uM after 36 hrs by mammalian two-hybrid assay; type: cell-based; parameters: scale not given: the % may be the effect or the level left; details: COS-7
T1 sequence (whole entry): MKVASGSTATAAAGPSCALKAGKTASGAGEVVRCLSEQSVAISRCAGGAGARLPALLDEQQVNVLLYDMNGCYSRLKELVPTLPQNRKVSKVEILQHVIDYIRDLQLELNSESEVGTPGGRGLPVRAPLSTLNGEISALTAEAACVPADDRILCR
In short: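 Specificity counterscreen: Id–MyoD mammalian two-hybrid in COS7 cells, compounds at 2, 4, 8, 16, 32 μM for 36 h; read-out as normalized firefly:Renilla luciferase ratio.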

Row | Structure (SMILES) | inhibition (COS-7 [1]) | pKd [2] | further results
1 | O=C(O)CCC(=O)c1ccc2ccc3cccc4ccc1c2c34 | 58.4% | – | –
2 | c1ccc(/C(=N/Nc2nc3ccccc3s2)c2ccccn2)cc1.c1ccc(/C(=N\Nc2nc3ccccc3s2)c2ccccn2)cc1 | 57.2% | – | –
3 | CC(C)(C)c1ccc(OCC(=O)Nc2cccc(C(=O)O)c2)cc1 | 75% | 6.01 | Activity [3]: Non-toxic
4 | O=C(O)CCCc1ccc2ccc3ccccc3c2c1 | 63.2% | 5.17 | –
5 | COc1cc2ccccc2c2cc([N+](=O)[O-])oc12 | 53.8% | 4.96 | –
6 | CN(C)c1ccc2nc3c(C(=O)O)cc(=O)c(O)c-3oc2c1 | 80.4% | 5.89 | –
7 | CC(C)(C)c1ccc(OC(=O)Nc2ccc(O)c(C(=O)O)c2)cc1 | 73.4% | 5.74 | Activity [4]: Dose-dependent effect; Activity [5]: inactive; Activity [6]: Active; Activity [3]: Non-toxic; Activity (COS-7 [7]): 77%; Activity [8]: 17%
8 | Cc1cc(OCc2nc(N)nc(N)c2-c2ccc(Cl)c(Cl)c2)ccc1[N+](=O)[O-] | 57.5% | – | –
